ChEMBL document CHEMBL3046481, “Design, synthesis, and bioactivity study of novel benzoylpyridazyl ureas” (2009)

How the values were obtained:
Type in all cases: functional
Culex pipiens pallens [1] = assay: Larvicidal activity against fourth-instar larval stage of Culex pipiens pallens (mosquito) assessed as mortality at 2 mg/l at 25 +/-1 degC measured after 8 days; conditions: 192 h
In short: (§1)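 Insects were laboratory-reared and the bioassay was repeated at 25 ± 1 °C as statistics required. Larvae were scored dead or alive, and mortality was corrected with Abbott's formula. Results are given as percentage mortality on a 0–100 scale, where 0 is no activity and 100 is total kill. Hexaflumuron was run under the same conditions as the reference.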

Mythimna separata [2] = assay: Larvicidal activity against fourth-instar larval stage of Mythimna separata (Oriental armyworm) in compound pretreated corn leaves assessed as mortality at 200 mg/l at 25 +/-1 degC measured after 4 days; in short: as §1
Culex pipiens pallens [3] = assay: Larvicidal activity against fourth-instar larval stage of Culex pipiens pallens (mosquito) assessed as mortality at 1 mg/l at 25 +/-1 degC measured after 8 days; conditions: 192 h; in short: as §1
Mythimna separata [4] = assay: Larvicidal activity against fourth-instar larval stage of Mythimna separata (Oriental armyworm) in compound pretreated corn leaves assessed as mortality at 10 mg/l at 25 +/-1 degC measured after 4 days; in short: as §1
Mythimna separata [5] = assay: Larvicidal activity against fourth-instar larval stage of Mythimna separata (Oriental armyworm) in compound pretreated corn leaves assessed as mortality at 25 mg/l at 25 +/-1 degC measured after 4 days; in short: as §1
Mythimna separata [6] = assay: Larvicidal activity against fourth-instar larval stage of Mythimna separata (Oriental armyworm) in compound pretreated corn leaves assessed as mortality at 50 mg/l at 25 +/-1 degC measured after 4 days; in short: as §1
Mythimna separata [7] = assay: Larvicidal activity against fourth-instar larval stage of Mythimna separata (Oriental armyworm) in compound pretreated corn leaves assessed as mortality at 100 mg/l at 25 +/-1 degC measured after 4 days; in short: as §1
Culex pipiens pallens [8] = assay: Larvicidal activity against fourth-instar larval stage of Culex pipiens pallens (mosquito) assessed as mortality at 0.25 mg/l at 25 +/-1 degC measured after 8 days; conditions: 192 h; in short: as §1

| Compound | mortality at 2 µg/mL (Culex pipiens pallens [1]) | mortality at 200 µg/mL (Mythimna separata [2]) | other results |
| --- | --- | --- | --- |
| Cc1ccc(NC(=O)NC(=O)c2c(F)cccc2F)nn1 | 20% | 10% | – |
| O=C(NC(=O)c1c(F)cccc1F)Nc1ccc(Sc2ccccc2)nn1 | – | 20% | – |
| O=C(NC(=O)c1c(F)cccc1F)Nc1ccc(OCC(F)(F)F)nn1 | – | – | mortality at 1 µg/mL (Culex pipiens pallens [3]): 30%; mortality at 10 µg/mL (Mythimna separata [4]): 80%; mortality at 25 µg/mL (Mythimna separata [5]): 100% |
| CCCCSc1ccc(NC(=O)NC(=O)c2c(F)cccc2F)nn1 | – | 100% | mortality at 50 µg/mL (Mythimna separata [6]): 90%; mortality at 100 µg/mL (Mythimna separata [7]): 100% |
| CC(C)Oc1ccc(NC(=O)NC(=O)c2c(F)cccc2F)nn1 | 10% | 100% | mortality at 50 µg/mL (Mythimna separata [6]): 70%; mortality at 100 µg/mL (Mythimna separata [7]): 100% |
| CCOc1ccc(NC(=O)NC(=O)c2c(F)cccc2F)nn1 | 20% | 100% | mortality at 50 µg/mL (Mythimna separata [6]): 80%; mortality at 100 µg/mL (Mythimna separata [7]): 100% |
| O=C(NC(=O)c1c(F)cccc1F)Nc1ccc(Oc2ccccc2Cl)nn1 | 40% | 20% | – |
| O=C(NC(=O)c1c(F)cccc1F)Nc1ccc(OCc2ccc(Cl)cc2)nn1 | 10% | 10% | – |
| O=C(NC(=O)c1c(F)cccc1F)Nc1ccc(Oc2ccc(Cl)cc2Cl)nn1 | 60% | 20% | – |
| O=C(NC(=O)c1c(F)cccc1F)Nc1ccc(Oc2c(Cl)cc(Cl)cc2Cl)nn1 | 20% | – | mortality at 100 µg/mL (Mythimna separata [7]): 10% |
| O=C(NC(=O)c1c(F)cccc1F)Nc1ccc(Oc2ccc(Br)cc2)nn1 | 100% | 30% | mortality at 1 µg/mL (Culex pipiens pallens [3]): 90% |
| COc1ccc(Oc2ccc(NC(=O)NC(=O)c3c(F)cccc3F)nn2)cc1 | 10% | 10% | – |
| Cc1ccc(Oc2ccc(NC(=O)NC(=O)c3c(F)cccc3F)nn2)cc1 | 0% | 0% | – |
| O=C(NC(=O)c1c(F)cccc1F)Nc1ccc(Oc2ccc(Cl)cc2)nn1 | 20% | 10% | – |
| O=C(NC(=O)c1c(F)cccc1F)Nc1cc(Cl)c(OC(F)(F)C(F)F)c(Cl)c1 [HEXAFLUMURON] | – | – | mortality at 0.25 µg/mL (Culex pipiens pallens [8]): 100%; mortality at 10 µg/mL (Mythimna separata [4]): 80% |
